Data set [1] deals with T1, human kidney-type glutaminase (hKGA124-669) (Homo sapiens, UniProt O94925).
T1 sequence (O94925 124-669): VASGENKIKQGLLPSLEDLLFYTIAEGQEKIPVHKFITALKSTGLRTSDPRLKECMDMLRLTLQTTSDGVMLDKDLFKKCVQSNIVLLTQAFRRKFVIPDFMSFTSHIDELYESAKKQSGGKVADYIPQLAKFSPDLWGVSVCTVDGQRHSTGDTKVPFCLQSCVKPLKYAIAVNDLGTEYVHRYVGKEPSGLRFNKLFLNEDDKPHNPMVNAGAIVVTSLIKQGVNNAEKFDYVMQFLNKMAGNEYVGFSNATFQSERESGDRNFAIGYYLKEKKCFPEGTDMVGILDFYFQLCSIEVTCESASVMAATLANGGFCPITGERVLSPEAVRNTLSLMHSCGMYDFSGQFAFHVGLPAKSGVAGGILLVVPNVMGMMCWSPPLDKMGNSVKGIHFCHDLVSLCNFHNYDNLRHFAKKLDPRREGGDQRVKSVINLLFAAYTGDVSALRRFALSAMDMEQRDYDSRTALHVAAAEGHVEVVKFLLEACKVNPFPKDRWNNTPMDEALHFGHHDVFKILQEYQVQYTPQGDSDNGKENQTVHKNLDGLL
The data set can be described thus: in vitro GLS assay with L-[3H]-glutamine as substrate. Conditions: for GLS inhibitory potency in words: comparison with compounds 8 and 3a. It is filed as biochemical.

The test system of another data set is GLS. The note with it: read-out: GLS inhibition IC50; literature value; cited from earlier work.
Data set [2] is classed as physicochemical. Conditions: final concentrations of 1-10 μM.
A short description of data set [3]: Aqueous solubility by the shake flask method. It is filed as physicochemical. Conditions: PBS buffer, 37 °C, pH 7.4, aqueous buffer, thermodynamic from solid. The method, boiled down:
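Test compound added to PBS (pH 7.4) at 5 mg/mL and shaken at 1000 rpm for 24 h at 37 °C to reach saturation. The solution was then passed through a 0.45 μm PTFE filter and the filtrate diluted. Concentration was quantified by UHPLC–Orbitrap MS on a C18 column (35 °C) with a 0.1% formic acid water/acetonitrile gradient, against a 5-10000 nM calibration curve.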

As for `O=C(Cc1ccccc1)Nc1nnc(CSCc2nnc(NC(=O)Cc3ccccc3)s2)s1` [Compound 2b, N,N’-(5,5’-Thiobis(methylene)bis(1,3,4-thiadiazole-5,2-diyl))bis(2-phenylacetamide), reference compound], the GLS inhibitory activity result in data set [1] (at concentrations up to 100 μM) is listed as “no inhibitory activity”. In data set [1], the “GLS inhibitory potency in words” value is listed as “negligible activity”. In addition, in the data set with GLS, the IC50 (commonly the point on the concentration scale where inhibition reaches its midpoint) is more than 20 µM. For the compound `O=C(Cc1ccccc1)Nc1nnc(CCSc2nnc(NC(=O)Cc3ccccc3)s2)s1` [Compound 3a, 2-Phenyl-N-(5-(2-(5-(2-phenylacetamido)-1,3,4-thiadiazol-2-yl)ethylthio)-1,3,4-thiadiazol-2-yl)acetamide], the “behaviour on addition of stock solution to cell culture media” value in data set [2] is listed as “precipitation”.

Regarding `Nc1nnc(CCSc2ccc(NC(=O)Cc3ccccc3)nn2)s1` [Compound 18, N-(6-(2-(5-Amino-1,3,4-thiadiazol-2-yl)ethylthio)pyridazin-3-yl)-2-phenylacetamide], the “GLS inhibitory potency in words” value in data set [1] was “substantially weaker potency”.

As to `O=C(Cc1ccccc1)Nc1ccc(SCCc2nnc(NC(=O)Cc3ccccc3)s2)nn1` [Compound 19, 2-Phenyl-N-(6-(2-(5-(2-phenylacetamido)-1,3,4-thiadiazol-2-yl)ethylthio)pyridazin-3-yl)acetamide], in data set [1], the “GLS inhibitory potency in words” value is listed as “substantially weaker potency”. As to `Nc1nnc(SCCc2ccc(NC(=O)Cc3ccccc3)nn2)s1` [Compound 24, N-(6-(2-(5-Amino-1,3,4-thiadiazol-2-ylthio)ethyl)pyridazin-3-yl)-2-phenylacetamide], in data set [1], the “GLS inhibitory potency in words” value is listed as “comparable”. For the compound `O=C(Cc1ccccc1)Nc1ccc(CCSc2nnc(NC(=O)Cc3ccccc3)s2)nn1` [Compound 25, 2-Phenyl-N-(6-(2-(5-(2-phenylacetamido)-1,3,4-thiadiazol-2-ylthio)ethyl)pyridazin-3-yl)acetamide], the “GLS inhibitory potency in words” value in data set [1] is given as “comparable”. For the same compound, in data set [3], the solubility (in general, the dissolved amount per volume that the medium holds) at 24 h was less than 1 µM.

The values are drawn from paper PMC9115729 (Bioorganic & medicinal chemistry, 2020).
